High-throughput results as filed in PubChem BioAssay.
Most compounds without a hit are left out; they make up all but 1.9% or so of the library.
STEP inh: STEP (human) phosphatase inhibition; P54829; inhibition, % at 20 µM; recombinant STEP, OMFP fluorogenic substrate, fluorescence; 360,000 compounds, 0.25% hits;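 active means inhibition at 20 µM, scaled per plate between control wells, above about 37%, limit read from the data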;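 further: 0% = DMSO with enzyme and substrate and 100% = substrate only without enzyme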
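System: isolated STEP enzyme; schedule: 20 min enzyme reaction at room temperature, protected from light; medium: Bis-Tris buffer pH 6.0, 2.5 mM DTT, 0.005% Tween 20; signal: fluorescence, 480/540 nm; dosing: single compound dose of 20 µM, 1% DMSO final; also added: OMFP substrate, 25 µM final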
Scp-1 inhibitor: blocks human Scp-1 phosphatase activity | 340,000 compounds, 0.88% hits | Recombinant Scp1, phosphopeptide, malachite green phosphate absorbance | Q9GZU7 | inhibition, % at 20 µM;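 active means inhibition above about 50% at 20 µM, limit read from the data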;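 further: plate controls were DMSO wells with enzyme for no effect and wells lacking enzyme for full effect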
Target sequence (Q9GZU7 76-261 limits assumed): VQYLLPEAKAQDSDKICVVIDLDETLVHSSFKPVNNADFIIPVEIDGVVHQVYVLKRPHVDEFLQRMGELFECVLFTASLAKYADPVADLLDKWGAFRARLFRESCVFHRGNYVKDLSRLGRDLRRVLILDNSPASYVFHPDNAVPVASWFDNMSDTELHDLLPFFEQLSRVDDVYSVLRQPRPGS
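Assay system: SCP-1 catalytic fragment, aa 76-261 | Buffer or medium: Tris acetate buffer pH 5.5 with MgCl2 and Tween-20 | Compound: One concentration, 20 µM, with 1.0% DMSO | Also added: Phospho 17-mer peptide substrate | Signal: Absorbance at 630 nm | Incubation: 45 min enzyme reaction at room temperature | Measure: % inhibition of SCP-1 phosphate liberation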
PP1 counter: blocks human PP1-alpha phosphatase, a PP5 counter-screen; P62136; purified PP1alpha, OMFP fluorescence; inhibition, % at 6.7 µM; 320,000 compounds, 0.9% hits;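 active means inhibition above the mean inhibition of all tested compounds plus 3 SD, computed separately for each screening campaign, cut at about 15% in these data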
Target sequence (P62136 whole entry, looked up): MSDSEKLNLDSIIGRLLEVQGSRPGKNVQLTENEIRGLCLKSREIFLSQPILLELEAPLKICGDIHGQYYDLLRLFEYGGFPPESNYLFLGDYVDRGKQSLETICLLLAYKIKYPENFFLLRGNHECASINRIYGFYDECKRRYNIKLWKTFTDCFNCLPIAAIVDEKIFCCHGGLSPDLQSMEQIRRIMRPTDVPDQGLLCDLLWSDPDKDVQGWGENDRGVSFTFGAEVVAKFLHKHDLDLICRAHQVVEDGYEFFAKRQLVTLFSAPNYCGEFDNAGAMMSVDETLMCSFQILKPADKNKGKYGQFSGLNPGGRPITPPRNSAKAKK
LMPTP inh: blocks human LMPTP phosphatase; recombinant LMPTP-A, OMFP fluorogenic substrate, fluorescence intensity; inhibition, % at 20 µM; 360,000 compounds, 0.22% hits; AID 651560;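 active means compounds that cut the enzyme signal by at least half of the control window in the single-dose screen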;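 further: plate controls were DMSO wells with enzyme plus substrate for no effect and substrate without enzyme for full effect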
Target sequence (P24666 whole entry, looked up): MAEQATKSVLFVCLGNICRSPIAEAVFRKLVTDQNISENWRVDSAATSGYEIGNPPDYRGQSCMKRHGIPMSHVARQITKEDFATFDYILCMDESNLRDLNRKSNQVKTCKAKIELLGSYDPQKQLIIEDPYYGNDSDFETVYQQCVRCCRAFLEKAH
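Material: LMPTP-A; amount: 0.625 nM enzyme; doses: single 20 µM dose; times: reaction 50 min, room temperature, dark; technique: fluorescence intensity of OMFP turnover product; benchmarks: no-enzyme and uninhibited controls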
PP5 inh: PP5 (human) phosphatase inhibition; inhibition, % at 6.7 µM; 320,000 compounds, 0.18% hits; purified PP5c, OMFP substrate fluorescence; P53041;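 active means inhibition above the campaign's mean inhibition across all tested compounds plus 3 SD, cut at about 9.5% in these data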;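 further: 0% = DMSO only and 100% = 100 µM cantharidin control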
* hit, by the source's call; / = no result given.

SMILES	STEP inh	Scp-1 inhibitor	PP1 counter	LMPTP inh	PP5 inh
Cn1c(=O)n(C)c2cc(NS(=O)(=O)c3ccc(Cl)s3)ccc21	-0.9	7.2	-6.1	2.6	3.5
Clc1ccc(CN2CCCCCC2)cc1	0.2	-8.1	-0.5	-0.7	-0.5
COCCN(CC(=O)Nc1ccccc1)S(=O)(=O)c1ccc(S(=O)(=O)N2CCCC2)cc1	-1.0	-4.5	-0.8	-1.5	2.5
Cc1ccccc1C(=O)Nc1nnc(CC(=O)N/N=C/c2cn(Cc3ccccc3)c3ccccc23)s1	3.3	-8.4	15.5*	0.0	-0.3
Cc1cccc(C)c1OCCn1nc(C(=O)O)c2ccccc2c1=O	3.5	0.3	5.3	-0.2	3.3
O=C1COc2ccc(C(=O)COC(=O)CNS(=O)(=O)c3cccc(F)c3)cc2N1	2.5	-7.3	-1.1	10.0	1.3
Nc1ccc(Cn2ccc3c4c(N)nc(N)nc4ccc32)cc1	2.4	17.0	/	64.3*	/
Cc1cccc(Cc2cnc(N3C(=N)SC(c4ccccc4)C3=O)s2)c1 (stereo not drawn)	-2.0	-11.1	15.2*	-0.4	2.8
COc1ccccc1NC(=S)NC(NC(=O)C(C)C)C(Cl)(Cl)Cl (stereo not drawn)	-2.3	-5.0	-2.7	-1.2	2.2
Cc1cc(C(=O)COC(=O)CC2Sc3ccccc3NC2=O)c(C)n1-c1ccc(Br)cc1 (stereo not drawn)	1.6	-7.8	16.9*	3.5	-0.2
CCN1/C(=C\c2ccc3cc(C)ccc3[n+]2CC)Sc2cc(C)c(C)cc21	0.8	12.8	/	44.3	/
Cc1ccc(S(=O)(=O)N(CC(=O)NCC2CCCO2)Cc2ccc(F)cc2)cc1 (stereo not drawn)	2.4	-2.0	15.3*	0.4	3.2
CC(C)CNS(=O)(=O)c1ccc(S(=O)(=O)N2CCC3(CC2)OCCO3)cc1	-0.6	1.4	-0.9	0.0	-1.7
CCOc1ccc(C(=O)Nc2cc(-c3nc4ccccc4[nH]3)ccc2C)cc1[N+](=O)[O-]	3.0	0.8	-1.3	1.9	2.6
O=C1Nc2ccc(Br)cc2/C1=N\N=C\C1=C(N2CCOCC2)C(=C/c2ccccc2)/CC1	8.0	64.5*	/	3.4	/
O=C(N/N=C/c1cc(Cl)cc([N+](=O)[O-])c1O)NC12CC3CC(CC(C3)C1)C2	7.7	23.2	2.9	78.2*	2.5
CCC/C(C#Cc1ccc(N(C)C)cc1)=C1/c2ccccc2C(=O)N1c1ccccc1	-29.7	57.1*	/	2.8	/
O=C(c1ccccc1)c1ccc2nc(-c3ccco3)c(-c3ccco3)nc2c1	8.9	66.1*	6.5	75.2*	-1.7
O=C(CSc1ccc2ccccc2n1)Nc1nsc(-c2ccc(Cl)cc2)n1	13.7	0.1	-0.8	55.9*	2.7
COc1ccc(CNC(=O)Cn2ccc(NC(=O)OCc3ccccc3)nc2=O)cc1	0.4	10.3	-2.8	-0.9	-0.9
O=S(=O)(c1ccc(Cl)cc1)N1CCC2(CC1)OCCO2	-3.9	-6.9	-1.9	-1.3	-0.5
O=C(CN1c2ccccc2Sc2ccccc21)NNC(=S)Nc1ccc(Cl)cc1Cl	0.4	-1.9	20.2*	1.9	-0.7
Clc1nssc1=Nc1ccc(Br)cc1	7.2	-0.8	/	50.5*	/
COc1ccc(NS(=O)(=O)c2cccc(C(=O)NNC(=O)c3ccccc3O)c2)cc1	-0.7	-15.2	-0.8	-0.9	1.1
COc1cc(NC(=O)c2sc3ncn(CC(=O)N4CCCC(C)C4)c(=O)c3c2C)cc(OC)c1OC (stereo not drawn)	-0.2	-0.3	16.6*	-0.3	1.0
SMILES	STEP inh	Scp-1 inhibitor	PP1 counter	LMPTP inh	PP5 inh
CC(C)(C)c1nnc2sc(SCC(=O)NCc3ccco3)nn2c1=O	-1.6	-5.2	-0.8	-1.6	3.7
N/C(=N\OC(=O)CCCc1ccccc1)c1ccccc1	-2.3	-6.1	-0.1	1.8	0.6
O=C(NCc1ccccc1)c1onc(CSc2ccccc2)c1C(=O)NCC1CC1	2.1	-19.8	16.4*	7.7	6.3
COc1ccc(-n2c(C)cc(C(=O)Cn3nc(C(=O)O)c4ccccc4c3=O)c2C)cc1	3.2	-1.4	15.2	1.1	3.0
O=C(O)c1cc(O)c2c(c1)[C@@H]([C@H]1c3cc(C(=O)O)cc(O)c3C(=O)c3c(O[C@@H]4O[C@H](CO)[C@@H](O)[C@H](O)[C@H]4O)cccc31)c1cccc(OC3O[C@H](CO)[C@@H](O)[C@H](O)[C@H]3O)c1C2=O (stereo partly drawn)	97.6*	92.4*	86.7*	92.4*	9.8*
Nc1ccc2nc(CCCCCCCCc3nc4ccc(N)cc4[nH]3)[nH]c2c1	1.9	-3.4	6.4	65.3*	-0.9
O=c1c2c([N+](=O)[O-])cc([N+](=O)[O-])cc2sn1Cc1ccccc1	-1.9	46.7	-1.0	0.7	-0.9
O=C(CSc1n[nH]c(=O)[nH]c1=O)Nc1cccc(S(=O)(=O)N2CCOCC2)c1	0.9	2.6	-5.1	-1.9	-4.9
O=C(Nc1ccc(C2=NCCN2)cc1)c1ccc(C(=O)Nc2ccc(C3=NCCN3)cc2)c(Cl)c1	2.8	-17.5	4.9	59.3*	-2.5
O=C(CNc1ccc2ccccc2c1)NNC1=NCCC1	-0.6	4.5	-4.9	-2.6	4.2
CCN1/C(=C/c2ccc3cccc(C)c3[n+]2CC)Sc2ccccc21	3.0	41.0	4.6	34.4	5.0
COc1ccc(C(CCN2CCN(c3ccccc3)CC2)c2c(OC)cc(OC)c3c(-c4ccccc4)cc(=O)oc23)cc1 (stereo not drawn)	2.5	0.8	8.3	6.2	4.3
COC(=O)C1=C(C)N(Cc2ccccc2)C(=NCCCCO)N[C@H]1c1ccccc1	/	3.9	15.5*	/	2.7
COc1ccc(OCC(=O)N/N=C/C(C)=C/c2ccco2)c(Br)c1	0.9	0.7	17.4*	0.4	-4.8
CC[N+](CC)(CC)CCOc1cccc(OCC[N+](CC)(CC)CC)c1OCC[N+](CC)(CC)CC	-0.1	95.8*	-5.2	-5.8	-1.0
Cc1ccc(C)c(S(=O)(=O)NCCCc2ccccc2)c1	0.5	1.6	0.5	0.6	3.8
Cc1ccccc1OCC(=O)N/N=C/c1ccco1	-2.1	26.0	-0.6	-1.6	-0.3
CCOc1cc(/C=C2\C(=O)N(c3cccc(C(=O)O)c3)N=C2C(F)(F)F)ccc1OCC(=O)Nc1ccccc1OC	/	/	17.4*	/	-0.5
CCc1ccc(Nc2nc(N)nc(CSc3nnnn3-c3ccccc3)n2)cc1	-0.8	10.5	15.8*	-0.2	1.0
CCOC(=O)c1cc(-c2ccc(N3CCOCC3)cc2)nn1-c1ccc(F)cc1F	2.0	0.0	16.7*	0.5	3.2
CCOc1ccccc1OCCOCCOc1c(Cl)cccc1Cl	2.0	-10.4	0.6	1.2	0.4
COc1cccc2sc(Nc3nc(-c4ccccn4)cs3)nc12	3.7	/	17.1*	4.7	0.8
COC(=O)C1=C(CN2CCN(C)CC2)NC(=O)NC1c1cc(C)ccc1C (stereo not drawn)	-1.7	3.6	-2.7	-0.8	0.1
O=C1c2ccccc2C(O)(c2ccccc2)N1c1ccncc1 (stereo not drawn)	29.6	-4.5	15.7*	-1.5	-0.6
O=C(O)CCN1C(=O)/C(=C\c2ccncc2)SC1=S	-0.4	-6.0	2.0	1.2	3.2
COc1ccc(S(=O)(=O)N2CCC(N3CCCCC3)CC2)cc1	-0.3	-5.2	-0.5	-1.5	0.5
